In ChEMBL document CHEMBL3576795, “Neolignans and other metabolites from Ocotea cymosa from the Madagascar rain forest and their biological activities” (J Nat Prod, 2015) one finds inhibition, IC50 and mortality data, which are given here for 18 compounds.

Activity calls are given as the source filed them. No cut-off for these calls is given here.

By IC50 is commonly meant the concentration at which inhibition is half-maximal. What is called mortality is the percentage killed.

One assay concerns A2780. Kind of assay: Antiproliferative against human A2780 cells after 2 days by AlamarBlue assay. Format: functional, cell-based.
Assay [1] deals with Plasmodium falciparum. Kind of assay: Antiplasmodium activity against Plasmodium falciparum Dd2. Format: functional, organism-based. The essentials: (§1)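 Dd2 ring-stage cultures at 1% hematocrit and 1% parasitaemia were grown for 72 h at 37°C in 5.05% CO2/4.93% O2/90.2% N2 with increasing drug concentrations. Viability was read by SYBR Green I DNA quantitation in lysis buffer. IC50 was obtained by nonlinear regression and averaged over three independent runs, each in duplicate, ± S.E.M.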

The test system of assay [2] is Plasmodium falciparum. Kind of assay: Antiplasmodium activity against chloroquine-resistant intraerythrocytic stage of Plasmodium falciparum Dd2 assessed as parasite growth inhibition after 72 hrs by SYBR Green I staining-based assay. Format: functional, organism-based. Particulars: Dd2, 72 h. The procedure, abridged: as §1
The test system of the next assay is Aedes aegypti. Kind of assay: Insecticidal activity against Aedes aegypti assessed as mortality at 4 mg/ml after 3 days. Format: functional. Particulars: 72 h. The essentials: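 A DMSO master stock of 4000 ppm was diluted with 90:10 water:acetone and robotically dispensed into six replicate plates. Plates were infested with about 1-day-old Aedes aegypti larvae hatched overnight in water with liver powder. They were covered to limit drying, held at room temperature for 3 days, and each well was scored for mortality.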

The subject of assay [3] is Plasmodium falciparum. Kind of assay: Antiplasmodium activity against chloroquine-sensitive Plasmodium falciparum PoW infected in human RBC assessed as parasite growth inhibition after 42 hrs by microculture radioisotope technique. Format: functional, organism-based.
Assay [4] relates to Plasmodium falciparum. Kind of assay: Antiplasmodium activity against chloroquine-resistant Plasmodium falciparum Dd2 infected in human RBC assessed as parasite growth inhibition after 42 hrs by microculture radioisotope technique. Format: functional, organism-based. The following applies: Dd2, 42 h.

For the compound `C=CC[C@]12C[C@@]3(OCOC3=CC1=O)[C@H](C)[C@@H]2c1cc(OC)c(OC)c(OC)c1`, the inhibition result in the assay with A2780 was “inactive”. In addition, the IC50 came out at 40.5 µM with Plasmodium falciparum [1] and 7.7 µM in the assay with Plasmodium falciparum [2]. In the case of `C=CCC1(C(C)Cc2ccc(OC)c(OC)c2)C=C2OCOC2=CC1=O` (stereo not drawn), the inhibition entry in the assay on A2780 was “inactive”.

With `C=CCC1(C(C)Cc2ccc(O)c(OC)c2)C=C2OCOC2=CC1=O` (stereo not drawn), the inhibition result in the assay with A2780 is “inactive”. In the case of `C=CCc1ccc(O[C@]23C[C@@H](CC=C)C(=O)C=C2OCO3)c(OC)c1`, the inhibition entry in the assay on A2780 was “inactive”. `C=CC[C@@]12C[C@]3(OCOC3=CC1=O)[C@@H](C)[C@@H]2c1ccc2c(c1)OCO2`: the mortality at 4000 µg/mL in the assay with Aedes aegypti was at least 80%. For the same compound, in the assay with A2780, the inhibition entry is “inactive”. In addition, the IC50 with Plasmodium falciparum [2] came out at 14.6 µM. As to `C=CCc1cc(OC)c(O[C@@H](C)Cc2cc(OC)c(OC)c(OC)c2)c(OC)c1`, the inhibition result in the assay with A2780 is “inactive”. For the same compound, the IC50 was determined as 3.1 µM in the assay with Plasmodium falciparum [1] and 3.3 µM in the assay with Plasmodium falciparum [2].

Turning to `C=CC[C@@]12C[C@]3(OCOC3=CC1=O)[C@@H](C)[C@@H]2c1cc(OC)c(OC)c(OC)c1`, the inhibition entry in the assay on A2780 is “inactive”. Regarding `C[C@@H]1CC[C@H]2[C@@H](C)C(=O)O[C@@H]3O[C@@]4(C)CC[C@@H]1[C@]32OO4` [ARTEMISININ], the concentration for half-maximal inhibition (IC50) in the assay on Plasmodium falciparum [2] turned out to be 0.00082 µM.

With `C=CCc1cc2c(cc1O[C@@H](C)Cc1cc(OC)c(OC)c(OC)c1)OCO2`, the mortality at 4000 µg/mL in the assay with Aedes aegypti is at least 80%. The inhibition result in the assay with A2780 was “inactive”. On to `C/C=C/c1cc(OC)c(OC(C)Cc2cc(OC)c(OC)c(OC)c2)c(OC)c1` (stereo not drawn), for which the IC50 was 12.4 µM with Plasmodium falciparum [3] and 14.9 µM in the assay on Plasmodium falciparum [4]. `C=CCc1cc2c(c3c1O[C@H](c1ccc4c(c1)OCO4)[C@H]3C)OCO2`: the inhibition entry in the assay with A2780 is “inactive”. As for `C=CC[C@@]12C[C@]3(OCOC3=CC1=O)[C@@H](C)[C@@H]2c1cc(O)c2c(c1)OCO2`, in the assay on A2780, the inhibition result was “inactive”. Further, the values for the IC50 with Plasmodium falciparum [1] and in the assay on Plasmodium falciparum [2] were 28.4 µM and 42 µM, respectively. As to `C=CCc1cc2c(c3c1O[C@H](c1cc(OC)c(OC)c(OC)c1)[C@H]3C)OCO2` (relative stereo), the mortality at 4000 µg/mL in the assay on Aedes aegypti is at least 80%. Further, the inhibition result with A2780 was “inactive”. In addition, the IC50 in the assay on Plasmodium falciparum [1] stood at 4.7 µM; with Plasmodium falciparum [2], 0.45 µM.

Turning to `C=CCc1cc(OC)c(O[C@]23C[C@@H](CC=C)C(=O)C=C2OCO3)c(OC)c1`, the inhibition result in the assay with A2780 was “inactive”. Consider `C=CCC1(C(C)Cc2cc(OC)c(O)c(OC)c2)C=C2OCOC2=CC1=O` (stereo not drawn), for which the inhibition result in the assay on A2780 was “inactive”. In the assay with Plasmodium falciparum [1], this compound came in with a half-inhibitory concentration (IC50) of 42.1 µM.

`C=CCC1(C(C)Cc2cc(OC)c(OC)c(OC)c2)C=C2OCOC2=CC1=O` (stereo not drawn): the inhibition result in the assay with A2780 is “inactive”. `C=CC[C@]12C[C@@]3(OCOC3=CC1=O)[C@H](C)[C@@H]2c1cc(OC)c2c(c1)OCO2`: in the assay on A2780, the inhibition entry is “inactive”. For the same compound, in the assay with Plasmodium falciparum [2], the half-inhibitory concentration (IC50) turned out to be 4.1 µM.

In the case of `C=CC[C@@]12C[C@]3(OCOC3=CC1=O)[C@@H](C)[C@@H]2c1cc(OC)c2c(c1)OCO2`, the inhibition result in the assay on A2780 was “inactive”.
